Measured values reported in the M2OR odorant receptor database.

Tests used:
Details in all cases: stereoisomer not certain
O5AN1 = test system: T1, O5AN1
T1 sequence (whole entry): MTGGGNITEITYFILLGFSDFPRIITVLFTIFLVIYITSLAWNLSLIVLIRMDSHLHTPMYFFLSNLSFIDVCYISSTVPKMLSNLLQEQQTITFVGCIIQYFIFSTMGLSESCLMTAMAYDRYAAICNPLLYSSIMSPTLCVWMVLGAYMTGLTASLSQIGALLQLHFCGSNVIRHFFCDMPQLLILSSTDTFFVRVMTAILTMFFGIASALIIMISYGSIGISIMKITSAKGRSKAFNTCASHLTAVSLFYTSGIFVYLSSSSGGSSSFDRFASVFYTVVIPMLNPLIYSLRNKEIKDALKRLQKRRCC
Outline: (§1)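 Values were gathered from published papers (main text and supplementary material), with extra details requested from the original authors when needed, and checked for typos and inconsistencies. Each receptor–molecule pair is called responsive (active) if the original authors judged the measured signal statistically different from baseline, and non-responsive (inactive) otherwise. Assay methods varied by source, often transient mammalian cell-line luciferase assays. Recorded details include cell line, G-protein, co-transfected protein and tags.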

OR10A2 (Homo sapiens) = target: T2, OR10A2 (Homo sapiens) (UniProt Q9H208)
T2 sequence (whole entry): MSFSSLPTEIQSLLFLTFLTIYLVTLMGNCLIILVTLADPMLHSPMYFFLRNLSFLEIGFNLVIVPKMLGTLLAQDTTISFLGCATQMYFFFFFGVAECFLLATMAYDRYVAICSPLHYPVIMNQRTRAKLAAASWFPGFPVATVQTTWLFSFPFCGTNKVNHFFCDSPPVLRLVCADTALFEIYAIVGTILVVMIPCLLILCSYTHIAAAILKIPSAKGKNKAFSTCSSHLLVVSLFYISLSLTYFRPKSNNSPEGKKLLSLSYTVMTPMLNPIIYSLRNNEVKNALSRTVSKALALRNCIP
Outline: as §1

OR10A3 (Homo sapiens) = target: T3, OR10A3 (Homo sapiens) (UniProt P58181)
T3 sequence (whole entry): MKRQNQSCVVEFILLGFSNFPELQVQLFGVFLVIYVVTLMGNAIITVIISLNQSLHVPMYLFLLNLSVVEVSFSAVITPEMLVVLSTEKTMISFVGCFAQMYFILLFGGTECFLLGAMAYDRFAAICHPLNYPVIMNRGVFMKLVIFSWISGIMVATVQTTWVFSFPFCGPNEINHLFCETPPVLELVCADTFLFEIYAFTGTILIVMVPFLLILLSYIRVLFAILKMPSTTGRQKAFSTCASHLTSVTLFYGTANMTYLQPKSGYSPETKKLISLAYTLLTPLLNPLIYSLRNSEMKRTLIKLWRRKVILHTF
Outline: as §1

OR10A4 (Homo sapiens) = target: T4, OR10A4 (Homo sapiens) (UniProt Q9H209)
T4 sequence (whole entry): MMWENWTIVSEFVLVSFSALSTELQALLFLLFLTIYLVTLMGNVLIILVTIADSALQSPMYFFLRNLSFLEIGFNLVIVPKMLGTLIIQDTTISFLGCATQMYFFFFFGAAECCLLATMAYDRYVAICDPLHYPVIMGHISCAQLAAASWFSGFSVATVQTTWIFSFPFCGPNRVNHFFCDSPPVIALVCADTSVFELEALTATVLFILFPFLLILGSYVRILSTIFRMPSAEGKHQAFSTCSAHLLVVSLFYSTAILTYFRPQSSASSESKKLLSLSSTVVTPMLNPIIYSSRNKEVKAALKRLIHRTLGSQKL
Outline: as §1

OR10A5 (Homo sapiens) = target: T5, OR10A5 (Homo sapiens) (UniProt Q9H207)
T5 sequence (whole entry): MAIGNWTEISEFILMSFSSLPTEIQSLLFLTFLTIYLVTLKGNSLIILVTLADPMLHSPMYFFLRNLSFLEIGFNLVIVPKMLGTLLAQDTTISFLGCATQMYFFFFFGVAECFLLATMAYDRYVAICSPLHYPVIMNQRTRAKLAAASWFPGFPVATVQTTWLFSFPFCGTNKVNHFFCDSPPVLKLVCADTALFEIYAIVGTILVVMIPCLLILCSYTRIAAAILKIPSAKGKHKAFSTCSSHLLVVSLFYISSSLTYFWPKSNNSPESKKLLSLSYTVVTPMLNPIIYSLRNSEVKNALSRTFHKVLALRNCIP
Outline: as §1

OR10A6 (Homo sapiens) = target: T6, OR10A6 (Homo sapiens) (UniProt Q8NH74)
T6 sequence (whole entry): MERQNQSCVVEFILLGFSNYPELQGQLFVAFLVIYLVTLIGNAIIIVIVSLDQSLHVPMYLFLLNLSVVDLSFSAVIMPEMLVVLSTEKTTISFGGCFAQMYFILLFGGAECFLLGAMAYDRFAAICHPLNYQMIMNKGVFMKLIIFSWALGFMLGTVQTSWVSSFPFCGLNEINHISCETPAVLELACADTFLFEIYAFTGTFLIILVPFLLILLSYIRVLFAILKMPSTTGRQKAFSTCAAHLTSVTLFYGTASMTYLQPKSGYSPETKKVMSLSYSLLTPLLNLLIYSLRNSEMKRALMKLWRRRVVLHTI
Outline: as §1

OR10A7 (Homo sapiens) = target: T7, OR10A7 (Homo sapiens) (UniProt Q8NGE5)
T7 sequence (whole entry): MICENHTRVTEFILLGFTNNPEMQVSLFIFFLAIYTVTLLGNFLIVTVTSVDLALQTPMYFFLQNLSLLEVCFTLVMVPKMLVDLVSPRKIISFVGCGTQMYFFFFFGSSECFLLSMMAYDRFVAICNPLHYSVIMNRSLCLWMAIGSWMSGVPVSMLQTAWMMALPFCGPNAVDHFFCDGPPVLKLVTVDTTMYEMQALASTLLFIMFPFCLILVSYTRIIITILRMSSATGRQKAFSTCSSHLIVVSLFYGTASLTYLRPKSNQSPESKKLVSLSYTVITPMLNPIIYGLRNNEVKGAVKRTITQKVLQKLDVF
Outline: as §1

OR10AD1 (Homo sapiens) = target: T8, OR10AD1 (Homo sapiens) (UniProt Q8NGE0)
T8 sequence (whole entry): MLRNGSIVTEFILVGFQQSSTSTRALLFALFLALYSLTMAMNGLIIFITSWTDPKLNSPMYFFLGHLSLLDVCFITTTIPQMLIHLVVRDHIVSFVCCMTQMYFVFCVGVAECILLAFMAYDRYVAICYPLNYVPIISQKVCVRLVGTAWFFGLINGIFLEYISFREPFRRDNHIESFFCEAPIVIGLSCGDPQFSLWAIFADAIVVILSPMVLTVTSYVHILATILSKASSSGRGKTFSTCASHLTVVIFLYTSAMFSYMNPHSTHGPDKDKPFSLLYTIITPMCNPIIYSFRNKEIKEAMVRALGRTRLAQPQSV
Outline: as §1

OR10AG1 (Homo sapiens) = target: T9, OR10AG1 (Homo sapiens) (UniProt Q8NH19)
T9 sequence (whole entry): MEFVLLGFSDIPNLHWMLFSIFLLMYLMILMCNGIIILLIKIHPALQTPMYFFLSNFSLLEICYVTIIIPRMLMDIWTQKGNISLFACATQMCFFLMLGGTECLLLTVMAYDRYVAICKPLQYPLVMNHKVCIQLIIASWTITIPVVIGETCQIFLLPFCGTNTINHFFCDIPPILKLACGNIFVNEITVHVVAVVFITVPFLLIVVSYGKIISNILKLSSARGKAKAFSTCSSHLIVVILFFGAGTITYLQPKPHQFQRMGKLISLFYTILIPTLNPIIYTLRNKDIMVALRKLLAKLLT
Outline: as §1

OR10C1 (Homo sapiens) = target: T10, OR10C1 (Homo sapiens) (UniProt Q96KK4)
T10 sequence (whole entry): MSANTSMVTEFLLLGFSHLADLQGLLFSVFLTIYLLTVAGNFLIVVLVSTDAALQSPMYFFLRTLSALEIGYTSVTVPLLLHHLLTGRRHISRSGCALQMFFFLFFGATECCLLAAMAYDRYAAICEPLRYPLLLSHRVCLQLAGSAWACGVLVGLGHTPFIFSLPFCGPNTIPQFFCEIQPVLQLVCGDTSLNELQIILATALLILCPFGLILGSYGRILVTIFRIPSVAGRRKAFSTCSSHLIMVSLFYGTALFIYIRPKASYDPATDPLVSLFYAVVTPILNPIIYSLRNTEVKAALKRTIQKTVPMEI
Outline: as §1

OR10D3 (Homo sapiens) = target: T11, OR10D3 (Homo sapiens) (UniProt Q8NH80)
T11 sequence (whole entry): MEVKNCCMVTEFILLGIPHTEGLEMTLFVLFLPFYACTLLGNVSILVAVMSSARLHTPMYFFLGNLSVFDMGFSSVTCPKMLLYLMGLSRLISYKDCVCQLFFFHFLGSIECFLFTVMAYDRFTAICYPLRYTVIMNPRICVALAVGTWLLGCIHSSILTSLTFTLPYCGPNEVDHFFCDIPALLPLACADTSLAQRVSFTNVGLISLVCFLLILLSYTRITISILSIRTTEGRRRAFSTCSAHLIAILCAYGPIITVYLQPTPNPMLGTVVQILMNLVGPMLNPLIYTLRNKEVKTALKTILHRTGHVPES
Outline: as §1

Measured: odorant receptor agonist call

CCCCCCCCCCCCCC(C)=O
inactive: O5AN1

CCC(S)C(C)CO (configuration not stated)
inactive: OR10A2 (Homo sapiens) | OR10A3 (Homo sapiens) | OR10A4 (Homo sapiens) | OR10A5 (Homo sapiens) | OR10A6 (Homo sapiens) | OR10A7 (Homo sapiens) | OR10AD1 (Homo sapiens) | OR10AG1 (Homo sapiens) | OR10C1 (Homo sapiens) | OR10D3 (Homo sapiens)

CCCCCC(=O)C(C)C(C)=O (configuration not stated)
inactive: OR10A2 (Homo sapiens) | OR10A3 (Homo sapiens) | OR10A4 (Homo sapiens) | OR10A5 (Homo sapiens) | OR10A6 (Homo sapiens) | OR10A7 (Homo sapiens) | OR10AD1 (Homo sapiens) | OR10AG1 (Homo sapiens) | OR10C1 (Homo sapiens) | OR10D3 (Homo sapiens)

CCC(=O)OCC(C)(C)OC(C)C1CCCC(C)(C)C1 (configuration not stated)
inactive: O5AN1
